Laboratory results from ChEMBL document CHEMBL5046307 (ACS Med Chem Lett, 2022).

Key:
[1] = Inhibition of human electron transport chain complex 1 in human NCI-H1299 cells assessed as reduction in cellular ATP level measured after 24 hrs by CellTiter-Glo assay; type: cell-based
Procedure, shortened: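 ATP-dependent luciferase luminescence read in H1299 cells, first without (M1) and then after adding the complex II substrate succinate (M2), to separate complex I block from downstream respiratory-chain inhibition or uncoupling.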

[2] = Lipophilicity, logD of compound; conditions: octanol/water
[3] = Blood clearance in male Wistar rat at 0.3 to 5 mg/kg, iv and po by LC-MS/MS analysis; type: ADME, organism-based; conditions: dose 0.3-5 mg/kg
[4] = Metabolic stability in rat hepatocyte assessed as maximum bioavailability measured up to 90 mins by LC-MS/MS analysis; type: ADME; conditions: for Fh at 1.5 h: rat hepatocytes, read-out: Fmax
[5] = Inhibition of human electron transport chain complex 1 in rat C6 cells assessed as reduction in cellular ATP measured after 24 hrs by CellTiter-Glo assay; type: cell-based; conditions: C6, 24 h
[6] = Inhibition of human electron transport chain complex 1 in dog MDCK cells assessed as reduction in cellular ATP measured after 24 hrs by CellTiter-Glo assay; type: cell-based
[7] = Inhibition of human electron transport chain complex 1 in mouse 4T1 cells assessed as reduction in cellular ATP measured after 24 hrs by CellTiter-Glo assay; type: cell-based; conditions: 4T1, 24 h
[8] = Inhibition of human electron transport chain complex 1 in human HCT-116 cells assessed as reduction in cellular ATP measured after 24 hrs by CellTiter-Glo assay; type: cell-based; conditions: HCT-116, 24 h
[9] = Inhibition of human electron transport chain complex 1 in dog A-72 cells assessed as reduction in cellular ATP measured after 24 hrs by CellTiter-Glo assay; type: cell-based; conditions: A-72, 24 h
[10] = Clearance in male Wistar rat blood at 0.4 mg/kg, iv by LC-MS/MS analysis
[11] = Oral bioavailability in Wistar rat plasma at 0.8 mg/kg by LC-MS/MS analysis; type: ADME, organism-based
[12] = Volume of distribution at steady state in Wistar rat plasma at 0.4 mg/kg, iv by LC-MS/MS analysis; type: ADME, organism-based; conditions: read-out: Vdss
[13] = Half life in Wistar rat plasma at 0.4 mg/kg, iv by LC-MS/MS analysis; type: ADME, organism-based
[14] = Inhibition of rat electron transport chain complex 1 assessed as reduction in cellular ATP measured after 24 hrs by celltiter-glo assay
[15] = Inhibition of dog electron transport chain complex 1 assessed as reduction in cellular ATP measured after 24 hrs by celltiter-glo assay; conditions: Canis lupus familiaris
[16] = Plasma protein binding in mouse assessed as fraction unbound incubated for 6 to 8 hrs by LC-MS/MS analysis; type: ADME, cell-free; conditions: time 6-8 hrs
[17] = Inhibition of mouse electron transport chain complex 1 assessed as reduction in cellular ATP measured after 24 hrs by celltiter-glo assay
[18] = AUC in Wistar rat plasma at 0.8 mg/kg, po by LC-MS/MS analysis; type: ADME, organism-based; parameters: dose 0.8 mg/kg; conditions: in vivo

| SMILES | logD [2] | IC50 ([1]; Homo sapiens, NCI-H1299, 24 h) | further results |
| --- | --- | --- | --- |
| c1ccc2oc(-c3csc(C4CCN(Cc5cn6ccccc6n5)CC4)n3)cc2c1 | 2.9 | 340 nM | – |
| CC(C)(c1nc2ccccc2[nH]1)N1CCC(c2nc(-c3cc4ccccc4o3)cs2)CC1 | 3.8 | 3000 nM | – |
| CCn1c(CN2CCC(c3nc(-c4cc5ccccc5o4)cs3)CC2)nc2ccccc21 | 3.4 | > 30000 nM | – |
| CN(C(=O)CN1CCC(c2nc(-c3cc4ccccc4o3)cs2)CC1)c1ccncc1 | 3 | 96 nM | Fh at 1.5 h [4]: 10% |
| O=C(CN1CCC(c2nc(-c3cc4ccccc4o3)cs2)CC1)Nc1ccncc1 | – | 70 nM | – |
| O=C(CN1CCC(c2nc(-c3cc4ccccc4o3)cs2)CC1)Nc1ccccc1F | – | 3240 nM | – |
| c1ccc2oc(-c3csc(C4CCN(Cc5cn6cccnc6n5)CC4)n3)cc2c1 | 2.5 | 730 nM | – |
| CCc1nccc(NC(=O)CN2CCC(c3nc(-c4cc5ccccc5o4)cs3)CC2)c1Cl | – | 102 nM | – |
| O=C(CN1CCC(c2nc(-c3cc4ccccc4o3)cs2)CC1)Nc1cccc(C(F)(F)F)c1 | – | 3280 nM | – |
| c1ccc2[nH]c(CN3CCC(c4nc(-c5nc6ccccc6s5)cs4)CC3)nc2c1 | 3.1 | 710 nM | – |
| Cc1nsc(NC(=O)CN2CCC(c3nc(-c4cc5ccccc5o4)cs3)CC2)c1Cl | 5.1 | 25 nM | IC50 [5]: 1.7 nM; IC50 [6]: 49 nM; IC50 [7]: 13 nM; clearance [3]: 163 mL/min/kg; Fh at 1.5 h [4]: 18%; IC50 [8]: 3.9 nM; IC50 [9]: 27 nM |
| Cn1c(CN2CCC(c3nc(-c4cc5ccccc5o4)cs3)CC2)nc2ccccc21 | 4.3 | 700 nM | – |
| O=C(c1nc2ccccc2[nH]1)N1CCC(c2nc(-c3cc4ccccc4o3)cs2)CC1 | 4.3 | 3000 nM | – |
| c1ccc(-c2csc(C3CCN(Cc4nc5ccccc5[nH]4)CC3)n2)cc1 | 3 | 10000 nM | – |
| c1ccc2oc(-c3csc(C4CCN(Cc5nc6cnccc6[nH]5)CC4)n3)cc2c1 | – | 38 nM | clearance [10]: 20 mL/min/kg; bioavailability [11]: 80%; Vd [12]: 3.2 L/kg; half-life [13]: 3.1 h; Fh at 1.5 h [4]: 63%; IC50 [14]: 22 nM; IC50 [15]: 37 nM; Fu [16]: 0.59%; IC50 [17]: 26 nM; AUC [18]: 1 kg·h/L |
| CC(C)(C(=O)Nc1cccc(F)c1)N1CCC(c2nc(-c3cc4ccccc4o3)cs2)CC1 | 5.7 | > 30000 nM | Fh at 1.5 h [4]: 55% |
| O=C(CN1CCC(c2nc(-c3cc4ccccc4o3)cs2)CC1)Nc1cccc(F)c1 | – | 420 nM | – |
| Cn1c(-c2csc(C3CCN(Cc4nc5ccccc5[nH]4)CC3)n2)nc2ccccc21 | 2.5 | 20000 nM | – |
| c1ccc2oc(-c3csc(C4CCN(c5nnc(-c6ccncc6)o5)CC4)n3)cc2c1 | 3.3 | 13400 nM | Fh at 1.5 h [4]: 44% |
| O=C(CN1CCC(c2nc(-c3cc4ccccc4o3)cs2)CC1)Nc1cncs1 | – | 155 nM | – |
| O=C(CN1CCC(c2nc(-c3cc4ccccc4o3)cs2)CC1)Nc1ccccc1 | – | 882 nM | – |
| Cc1nsc(NC(=O)C(C)N2CCC(c3nc(-c4cc5ccccc5o4)cs3)CC2)c1Cl (racemic) | 5.6 | 77 nM | clearance [3]: 118 mL/min/kg; Fh at 1.5 h [4]: 61% |
| CC(c1nc2ccccc2[nH]1)N1CCC(c2nc(-c3cc4ccccc4o3)cs2)CC1 (racemic) | 3.7 | 400 nM | – |
| CCc1nccc(N2CCC(N3CCC(c4nc(-c5cc6ccccc6o5)cs4)CC3)C2=O)c1Cl (single isomer, unassigned; form 1) | 4.2 | – | IC50 ([1]; nci-h1299): 14 nM; clearance [3]: 45 mL/min/kg; Fh at 1.5 h [4]: 40% |
| CCc1nccc(N2CCC(N3CCC(c4nc(-c5cc6ccccc6o5)cs4)CC3)C2=O)c1Cl (single isomer, unassigned; form 2) | – | – | IC50 ([1]; nci-h1299): 950 nM; Fmax ([4]; hepatocytes, 1.5 h): 43% |

Now from value to compound, other results behind:

| logD [2] | SMILES | IC50 ([1]; Homo sapiens, NCI-H1299, 24 h) | further results |
| --- | --- | --- | --- |
| 3.7 | Fc1cccc2[nH]c(CN3CCC(c4nc(-c5cc6ccccc6o5)cs4)CC3)nc12 | 325 nM | clearance [3]: 18.3 mL/min/kg; Fh at 1.5 h [4]: 57% |
| 3.5 | Fc1ccc2cc(-c3csc(C4CCN(Cc5nc6ccccc6[nH]5)CC4)n3)oc2c1 | 500 nM | – |
| 3 | N#Cc1ccc2oc(-c3csc(C4CCN(Cc5nc6ccccc6[nH]5)CC4)n3)cc2c1 | 2000 nM | – |
| 3 | Cc1ccc2[nH]c(CN3CCC(c4nc(-c5cc6ccccc6o5)cs4)CC3)nc2n1 | 300 nM | – |
| 3.1 | c1ccc2oc(-c3csc(C4CCN(Cc5cn6ncccc6n5)CC4)n3)cc2c1 | 300 nM | – |
| 2.6 | c1ccc2oc(-c3csc(C4CCN(Cc5ncc[nH]5)CC4)n3)cc2c1 | 4000 nM | – |
| 4.6 | c1ccc2oc(-c3csc(C4CCN(Cc5nc6ccccc6o5)CC4)n3)cc2c1 | 1720 nM | – |
| 2.4 | c1ccc2[nH]c(CN3CCC(c4nc(-c5cc6ncccc6o5)cs4)CC3)nc2c1 | 770 nM | – |
| 5.6 | c1ccc2oc(-c3csc(C4CCN(Cc5nc6ccccc6s5)CC4)n3)cc2c1 | 1760 nM | – |
| 3.4 | N#Cc1ccc2nc(CN3CCC(c4nc(-c5cc6ccccc6o5)cs4)CC3)[nH]c2c1 | 860 nM | – |
| 2.6 | c1ccc2oc(-c3csc(C4CCN(Cc5nc6ncncc6[nH]5)CC4)n3)cc2c1 | 80 nM | – |
| 3.7 | c1ccc(-c2c[nH]c(CN3CCC(c4nc(-c5cc6ccccc6o5)cs4)CC3)n2)cc1 | 860 nM | – |
| 2.6 | c1coc(-c2csc(C3CCN(Cc4nc5ccccc5[nH]4)CC3)n2)c1 | > 30000 nM | – |
| 3.1 | Fc1cnc2nc(CN3CCC(c4nc(-c5cc6ccccc6o5)cs4)CC3)[nH]c2c1 | 300 nM | – |
| 2.7 | c1ccc2oc(-c3csc(C4CCN(Cc5cn6ccncc6n5)CC4)n3)cc2c1 | 390 nM | – |
| 3 | Cc1ccnc2nc(CN3CCC(c4nc(-c5cc6ccccc6o5)cs4)CC3)[nH]c12 | 300 nM | – |
| 3.4 | c1ccc2oc(-c3csc(C4CCN(Cc5nc6ccccc6[nH]5)CC4)n3)cc2c1 | 200 nM | – |
